Measured values gathered from unrelated publications.
Compare with care: the assays were run in different laboratories.
Target: Membrane-associated tyrosine- and threonine-specific cdc2-inhibitory kinase (PKMYT1, Homo sapiens, UniProt Q99640)
Sequence (Q99640 1-499, as in one of the studies): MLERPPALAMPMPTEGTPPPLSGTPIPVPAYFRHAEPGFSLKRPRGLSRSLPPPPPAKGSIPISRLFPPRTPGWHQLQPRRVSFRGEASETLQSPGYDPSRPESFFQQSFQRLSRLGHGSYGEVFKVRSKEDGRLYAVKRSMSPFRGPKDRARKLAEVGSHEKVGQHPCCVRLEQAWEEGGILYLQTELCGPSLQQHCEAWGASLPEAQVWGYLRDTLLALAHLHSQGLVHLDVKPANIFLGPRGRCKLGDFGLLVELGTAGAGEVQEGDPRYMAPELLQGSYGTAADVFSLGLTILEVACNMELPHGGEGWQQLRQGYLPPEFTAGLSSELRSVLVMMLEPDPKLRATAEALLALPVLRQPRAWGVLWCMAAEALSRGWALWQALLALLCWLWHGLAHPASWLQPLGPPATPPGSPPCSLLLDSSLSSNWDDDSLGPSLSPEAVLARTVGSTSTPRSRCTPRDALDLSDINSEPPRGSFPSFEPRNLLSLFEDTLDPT

| SMILES | assay | conditions | remaining binding |
| --- | --- | --- | --- |
| COc1ncc2cc3ccccc3nc2c1C#N | cell-free assay, competition with immobilised ligand | 5 µM | 100% |
| O=C(c1ccc(Nc2nccc(-c3cc4ccccc4s3)n2)cc1)N1CCC(N2CCCC2)CC1 | binding, competition with immobilised ligand | 1 µM | 70% |
| O=C(NCC1CCOCC1)c1n[nH]cc1NC(=O)c1c(F)cccc1F | binding, competition with immobilised ligand | 1 µM | 72% |
| O=C(Nc1cccnn1)N1CC(C/C=C/c2cncc(Oc3ccc(C(F)(F)F)cn3)n2)C1 | cell-free assay, competition with immobilised ligand | 1 µM | 100% |
| CN(c1nccc(-c2cnn3ncccc23)n1)C1CC1 | binding | 1 µM | 88% |
| CNC(=O)[C@@H]1CC[C@@H](n2c(-c3ccc4cnccc4c3)nc3ccc(C(=O)NCc4cccc(C(N)=O)c4)cc32)C1 | binding, competition with immobilised ligand | 1 µM | 100% |
| CC1CCCN1c1nccc(-c2cnn3ncccc23)n1 (centres unmarked) | binding | 1 µM | 97% |
| O=C(c1ccc(Nc2ncc(Cl)c(-c3ccc(Cl)s3)n2)cc1)N1CCC(N2CCCC2)CC1 | binding, competition with immobilised ligand | 1 µM | 100% |
| CN(C)c1ncc(F)c(-c2cnn3ncccc23)n1 | binding | 1 µM | 97% |
| O=C1CCc2cc(Nc3cc(OC4CCOCC4)c([N+](=O)[O-])cc3Cl)ccc2N1 | cell-free assay, competition with immobilised ligand | 1 µM | 79% |
| N[C@H]1CCN(c2nccc(-c3cnn4ncccc34)n2)C1 | binding | 1 µM | 91% |
| NS(=O)(=O)c1cc(NC(=O)Cc2ccccc2)ccc1Oc1cccc(Cl)c1 | cell-free assay, competition with immobilised ligand | 1 µM | 96% |
| F[C@@H]1CCN(c2nccc(-c3cnn4ncccc34)n2)C1 | binding | 1 µM | 100% |
| COc1cnc(Nc2cccc(S(N)(=O)=O)c2)nc1N1CCN(c2ccccc2)C(=O)C1 | binding, competition with immobilised ligand | 1 µM | 86% |
| O=C(Nc1ccc(Oc2ccc(F)cc2)cc1)N1CCc2ncccc2[C@H]1c1ccc(F)cc1 | cell-free assay, competition with immobilised ligand | 1 µM | 63% |
| O=C(NCCCN1CCOCC1)c1ccc(Nc2nccc(-c3cc4ccccc4s3)n2)cc1 | binding, competition with immobilised ligand | 1 µM | 84% |
| CS(=O)(=O)N1CCCC(NC(=O)[C@H](CCC2CCCCC2)NC(=O)c2ccc(CNC(=O)c3cnc4ccccn34)cc2)C1 (some centres unmarked) | cell-free assay, competition with immobilised ligand | 0.1 µM | 100% |
| CCN1CCN(Cc2ccc(C(=O)Nc3ccc(C)c(Oc4ccc5c(c4)CC(=O)N5)c3)cc2C(F)(F)F)CC1 | binding, competition with immobilised ligand | 1 µM | 70% |
| CN1CCN(c2cnc3c(C4CCN(C(=O)c5ccc(OC(F)(F)F)cc5N)CC4)ncnc3c2)CC1 | cell-free assay, competition with immobilised ligand | 1 µM | 100% |
| CN(C)c1nccc(-c2cnc3ncccn23)n1 | binding | 1 µM | 88% |
